Measured values: article PMC3288198 (ACS Chemical Biology, 2011)
Like-named read-outs stand apart in the source and are kept apart here.

Assays:
Format in all cases: biochemical
[1] = target: HDAC3/N-CoR2 (Homo sapiens, UniProt O15379); test: HDAC deacetylase homogenous fluorescence assay, HDAC3
Summary of the method: (§1)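 Baculovirus-expressed recombinant human enzyme (HDAC3 as HDAC3/N-CoR2 complex) incubated with serially diluted test compound over a 12-point titration. Substrate: acetylated AMC-K(Ac)GL. Deacetylated product cleaved by lysine peptidase to free MCA, read at ex 355/em 460 nm. Data normalised to control plate by plate. IC50 and SD from non-linear regression; Ki via Cheng-Prusoff, Ki = IC50/(1+[S]/Km).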

[2] = target: HDAC4 (Homo sapiens, UniProt P56524); test: HDAC deacetylase homogenous fluorescence assay, HDAC4
[3] = target: T1, HDAC7 (Homo sapiens, UniProt Q8WUI4); test: HDAC deacetylase homogenous fluorescence assay, HDAC7
T1 sequence (Q8WUI4 1-952): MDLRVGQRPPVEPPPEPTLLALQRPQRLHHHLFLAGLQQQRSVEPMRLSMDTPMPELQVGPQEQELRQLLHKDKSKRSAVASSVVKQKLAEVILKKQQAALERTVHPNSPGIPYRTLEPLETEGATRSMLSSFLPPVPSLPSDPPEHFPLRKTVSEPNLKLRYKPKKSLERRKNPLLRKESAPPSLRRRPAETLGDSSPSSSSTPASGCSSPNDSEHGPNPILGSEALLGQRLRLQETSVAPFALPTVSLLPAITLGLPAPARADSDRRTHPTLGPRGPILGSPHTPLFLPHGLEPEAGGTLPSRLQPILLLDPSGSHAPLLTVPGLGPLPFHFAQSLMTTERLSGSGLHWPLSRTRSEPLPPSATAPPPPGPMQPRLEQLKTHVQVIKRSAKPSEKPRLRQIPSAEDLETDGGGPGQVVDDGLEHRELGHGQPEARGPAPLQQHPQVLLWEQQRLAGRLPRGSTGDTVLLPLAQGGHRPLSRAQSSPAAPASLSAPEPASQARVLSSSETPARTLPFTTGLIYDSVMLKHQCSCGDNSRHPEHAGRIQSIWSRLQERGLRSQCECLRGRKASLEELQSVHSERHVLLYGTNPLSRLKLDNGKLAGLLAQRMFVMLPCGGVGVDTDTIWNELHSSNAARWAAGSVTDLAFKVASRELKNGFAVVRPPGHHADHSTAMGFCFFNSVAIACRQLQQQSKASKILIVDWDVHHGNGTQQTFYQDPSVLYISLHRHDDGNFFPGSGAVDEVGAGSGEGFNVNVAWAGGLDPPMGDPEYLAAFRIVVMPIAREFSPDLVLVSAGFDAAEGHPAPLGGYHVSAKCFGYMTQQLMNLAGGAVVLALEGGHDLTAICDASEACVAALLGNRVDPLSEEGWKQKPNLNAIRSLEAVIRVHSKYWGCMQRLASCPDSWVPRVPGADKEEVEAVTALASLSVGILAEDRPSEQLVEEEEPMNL

[4] = target: HDAC1 (Homo sapiens, UniProt Q13547); test: HDAC deacetylase homogenous fluorescence assay, HDAC1
Summary of the method: as §1

[5] = target: T2, HDAC6 (Homo sapiens, UniProt Q9UBN7); test: HDAC deacetylase homogenous fluorescence assay, HDAC6
T2 sequence (Q9UBN7 1-1215): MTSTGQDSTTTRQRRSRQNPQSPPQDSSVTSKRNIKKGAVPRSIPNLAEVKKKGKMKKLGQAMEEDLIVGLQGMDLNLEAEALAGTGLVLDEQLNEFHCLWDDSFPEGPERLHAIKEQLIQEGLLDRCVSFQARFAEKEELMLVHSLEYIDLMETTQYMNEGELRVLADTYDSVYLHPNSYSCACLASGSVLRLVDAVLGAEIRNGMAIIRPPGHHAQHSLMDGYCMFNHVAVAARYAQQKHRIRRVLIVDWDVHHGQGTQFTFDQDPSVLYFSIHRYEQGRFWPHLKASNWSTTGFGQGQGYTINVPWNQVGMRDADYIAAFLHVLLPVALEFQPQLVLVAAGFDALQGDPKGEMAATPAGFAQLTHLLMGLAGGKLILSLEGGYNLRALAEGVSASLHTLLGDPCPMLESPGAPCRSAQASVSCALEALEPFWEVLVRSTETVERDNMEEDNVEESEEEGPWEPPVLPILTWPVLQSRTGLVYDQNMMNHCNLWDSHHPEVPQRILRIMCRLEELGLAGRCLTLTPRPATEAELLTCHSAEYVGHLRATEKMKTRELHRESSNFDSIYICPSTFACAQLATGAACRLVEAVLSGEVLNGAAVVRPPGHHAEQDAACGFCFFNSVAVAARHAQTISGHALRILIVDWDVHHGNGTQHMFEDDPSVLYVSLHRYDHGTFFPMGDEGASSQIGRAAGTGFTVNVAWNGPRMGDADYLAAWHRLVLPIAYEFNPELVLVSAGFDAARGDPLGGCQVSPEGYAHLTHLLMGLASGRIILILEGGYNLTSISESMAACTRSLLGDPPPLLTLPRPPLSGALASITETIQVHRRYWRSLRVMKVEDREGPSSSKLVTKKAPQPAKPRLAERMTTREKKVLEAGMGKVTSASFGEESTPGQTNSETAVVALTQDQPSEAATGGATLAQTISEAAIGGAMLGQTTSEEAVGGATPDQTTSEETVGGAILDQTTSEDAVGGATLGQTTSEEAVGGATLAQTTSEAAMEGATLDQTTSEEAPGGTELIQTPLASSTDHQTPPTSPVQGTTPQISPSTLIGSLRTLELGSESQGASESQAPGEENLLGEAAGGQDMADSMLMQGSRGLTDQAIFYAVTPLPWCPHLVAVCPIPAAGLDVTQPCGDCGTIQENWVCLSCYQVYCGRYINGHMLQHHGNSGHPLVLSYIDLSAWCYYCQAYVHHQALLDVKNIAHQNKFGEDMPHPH
Summary of the method: as §1

[6] = target: T3, HDAC11 (Homo sapiens, UniProt Q96DB2); test: HDAC deacetylase homogenous fluorescence assay, HDAC11
T3 sequence (Q96DB2 1-347): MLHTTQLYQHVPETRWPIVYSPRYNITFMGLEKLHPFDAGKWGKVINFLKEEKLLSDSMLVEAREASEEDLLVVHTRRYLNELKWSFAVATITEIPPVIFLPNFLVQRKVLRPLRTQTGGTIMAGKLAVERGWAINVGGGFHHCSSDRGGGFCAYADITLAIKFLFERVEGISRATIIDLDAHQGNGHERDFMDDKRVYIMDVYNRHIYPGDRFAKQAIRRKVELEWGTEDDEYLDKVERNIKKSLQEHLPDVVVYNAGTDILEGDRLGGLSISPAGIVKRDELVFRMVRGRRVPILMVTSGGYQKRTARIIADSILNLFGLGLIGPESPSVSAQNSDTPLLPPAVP

[7] = target: HDAC2 (Homo sapiens, UniProt Q92769); test: HDAC deacetylase homogenous fluorescence assay, HDAC2; details: for Ki: read-out: HDAC2 Ki, converted from IC50 using Cheng-Prusoff equation
Summary of the method: as §1

[8] = read-out: HDAC3 IC50, 12 point titration, acetylated substrate
[9] = read-out: HDAC3 Ki, converted from IC50 using Cheng-Prusoff equation
[10] = read-out: HDAC4 IC50, 12 point titration, trifluoroacetylated substrate
[11] = read-out: HDAC4 Ki, converted from IC50 using Cheng-Prusoff equation
[12] = read-out: HDAC7 IC50, 12 point titration, trifluoroacetylated substrate
[13] = read-out: HDAC7 Ki, converted from IC50 using Cheng-Prusoff equation
[14] = read-out: HDAC1 IC50, 12 point titration, acetylated substrate
[15] = read-out: HDAC1 Ki, converted from IC50 using Cheng-Prusoff equation
[16] = read-out: HDAC6 IC50, 12 point titration, acetylated substrate
[17] = read-out: HDAC6 Ki, converted from IC50 using Cheng-Prusoff equation
[18] = read-out: HDAC11 IC50, 12 point titration, trifluoroacetylated substrate
[19] = read-out: HDAC2 IC50, 12 point titration, acetylated substrate

HDAC1, sequence (Q13547 whole entry): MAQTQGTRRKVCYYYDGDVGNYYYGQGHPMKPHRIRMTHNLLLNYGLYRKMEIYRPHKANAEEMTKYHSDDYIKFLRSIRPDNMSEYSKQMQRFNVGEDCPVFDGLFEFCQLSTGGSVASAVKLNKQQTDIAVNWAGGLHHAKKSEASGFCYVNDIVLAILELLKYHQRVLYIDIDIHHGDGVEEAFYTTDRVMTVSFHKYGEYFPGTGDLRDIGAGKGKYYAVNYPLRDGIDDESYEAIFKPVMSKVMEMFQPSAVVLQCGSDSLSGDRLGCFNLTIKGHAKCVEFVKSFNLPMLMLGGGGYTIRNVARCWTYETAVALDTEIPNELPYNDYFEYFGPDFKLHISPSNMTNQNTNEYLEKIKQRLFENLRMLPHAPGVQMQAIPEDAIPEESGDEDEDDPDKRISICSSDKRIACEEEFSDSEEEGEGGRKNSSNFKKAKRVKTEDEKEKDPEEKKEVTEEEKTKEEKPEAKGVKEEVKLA
HDAC2, sequence (Q92769 whole entry): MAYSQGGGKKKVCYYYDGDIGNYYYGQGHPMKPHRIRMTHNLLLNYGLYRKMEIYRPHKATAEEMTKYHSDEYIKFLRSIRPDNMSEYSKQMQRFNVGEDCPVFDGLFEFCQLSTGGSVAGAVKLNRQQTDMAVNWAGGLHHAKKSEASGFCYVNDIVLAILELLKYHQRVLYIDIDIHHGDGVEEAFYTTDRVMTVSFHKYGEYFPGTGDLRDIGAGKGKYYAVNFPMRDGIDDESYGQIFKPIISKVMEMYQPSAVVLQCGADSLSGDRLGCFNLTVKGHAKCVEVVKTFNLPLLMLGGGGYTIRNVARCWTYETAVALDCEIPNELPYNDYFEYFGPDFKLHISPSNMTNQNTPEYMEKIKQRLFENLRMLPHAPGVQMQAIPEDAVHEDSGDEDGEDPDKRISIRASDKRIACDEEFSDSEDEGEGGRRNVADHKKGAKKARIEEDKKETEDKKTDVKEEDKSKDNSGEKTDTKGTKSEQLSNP
HDAC3/N-CoR2, sequence (O15379 whole entry): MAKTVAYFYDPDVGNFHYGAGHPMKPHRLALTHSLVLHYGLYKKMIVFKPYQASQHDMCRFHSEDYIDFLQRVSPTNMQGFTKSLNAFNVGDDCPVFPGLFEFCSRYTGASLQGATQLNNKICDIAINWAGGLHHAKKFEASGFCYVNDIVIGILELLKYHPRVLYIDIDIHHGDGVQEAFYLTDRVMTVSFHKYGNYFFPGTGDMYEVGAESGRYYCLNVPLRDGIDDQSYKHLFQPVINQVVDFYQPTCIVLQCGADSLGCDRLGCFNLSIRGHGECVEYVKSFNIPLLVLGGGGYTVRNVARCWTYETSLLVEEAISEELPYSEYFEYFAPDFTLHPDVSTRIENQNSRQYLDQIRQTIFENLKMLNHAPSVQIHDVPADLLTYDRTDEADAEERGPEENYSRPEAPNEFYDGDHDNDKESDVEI
HDAC3/N-CoR2, sequence (Q9Y618 395-489 partner limits assumed): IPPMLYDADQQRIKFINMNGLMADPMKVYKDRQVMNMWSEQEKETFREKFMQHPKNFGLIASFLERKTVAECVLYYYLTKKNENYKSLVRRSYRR
HDAC4, sequence (P56524 whole entry): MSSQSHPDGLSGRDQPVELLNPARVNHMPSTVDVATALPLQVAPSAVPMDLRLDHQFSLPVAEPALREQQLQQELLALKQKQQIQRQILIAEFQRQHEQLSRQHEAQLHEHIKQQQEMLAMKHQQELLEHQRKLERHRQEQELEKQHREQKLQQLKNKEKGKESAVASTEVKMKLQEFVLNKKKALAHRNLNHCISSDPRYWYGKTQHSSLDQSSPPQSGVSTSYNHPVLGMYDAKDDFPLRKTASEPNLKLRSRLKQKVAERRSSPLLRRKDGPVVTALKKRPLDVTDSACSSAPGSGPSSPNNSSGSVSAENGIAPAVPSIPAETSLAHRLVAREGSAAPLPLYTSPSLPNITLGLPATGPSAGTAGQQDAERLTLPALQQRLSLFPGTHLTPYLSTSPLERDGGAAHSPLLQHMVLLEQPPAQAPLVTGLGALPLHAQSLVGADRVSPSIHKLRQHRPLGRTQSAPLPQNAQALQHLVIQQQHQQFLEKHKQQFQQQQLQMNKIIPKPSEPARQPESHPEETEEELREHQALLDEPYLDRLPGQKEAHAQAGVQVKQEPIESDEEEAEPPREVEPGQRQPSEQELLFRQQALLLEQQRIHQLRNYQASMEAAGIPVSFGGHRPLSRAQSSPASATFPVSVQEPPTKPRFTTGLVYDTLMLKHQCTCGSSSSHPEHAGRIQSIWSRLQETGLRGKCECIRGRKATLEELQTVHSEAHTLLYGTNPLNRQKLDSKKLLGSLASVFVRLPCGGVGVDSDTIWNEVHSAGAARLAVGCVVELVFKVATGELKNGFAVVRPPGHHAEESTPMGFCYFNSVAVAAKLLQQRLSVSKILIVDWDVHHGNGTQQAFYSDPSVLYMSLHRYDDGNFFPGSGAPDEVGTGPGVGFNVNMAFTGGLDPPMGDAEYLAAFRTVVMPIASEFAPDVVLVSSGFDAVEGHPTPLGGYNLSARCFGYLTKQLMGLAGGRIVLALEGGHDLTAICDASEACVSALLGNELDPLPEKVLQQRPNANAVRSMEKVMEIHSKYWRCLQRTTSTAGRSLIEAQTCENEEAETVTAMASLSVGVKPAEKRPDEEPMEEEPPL

SMILES	IC50 [1, 8]	Ki [1, 9]	IC50 [2, 10]	Ki [2, 11]	IC50 [3, 12]	Ki [3, 13]	IC50 [4, 14]	Ki [4, 15]	IC50 [5, 16]	Ki [5, 17]	IC50 [6, 18]	IC50 [7, 19]	IC50 [1]	IC50 [2]	Ki [2]	IC50 [3]	Ki [3]	IC50 [4]	IC50 [5]	Ki [5]	also measured
OC[C@H]1O[C@H]([S-])[C@H](O)[C@@H](O)[C@@H]1O.[Au+] [Aurothioglucose, 1-thio-D-glucopyronaose gold salt]	11.5 ± 3.2 µM	1.23 µM	4.1 ± 2.1 µM	0.7 µM	22.4 ± 4.4 µM	6.35 µM	4.4 ± 1.1 µM	0.47 µM	14.4 ± 5.8 µM	3.49 µM	> 180 µM	> 180 µM	–	–	–	–	–	–	–	–	–
O=c1c2ccccc2[se]n1-c1ccccc1 [Ebselen, 2-phenyl-1,2-benzisoselenazol-3(2H)-one]	–	–	–	–	–	–	–	–	–	–	–	–	2.1 ± 1.5 µM	1.2 ± 0.2 µM	0.2 µM	10.9 ± 2.2 µM	3.09 µM	1.5 ± 0.4 µM	12.8 ± 2.6 µM	3.1 µM	Ki [1]: 0.23 µM; Ki [4]: 0.15 µM; IC50 [6]: 22.5 ± 2.4 µM; Ki [6]: 4.41 µM; IC50 [7]: 1.4 ± 0.3 µM; Ki [7]: 0.08 µM
NC(N)=Nc1ccc2[nH]c3c(c2c1)C[C@@]1(O)[C@H]2Cc4ccc(O)c5c4[C@@]1(CCN2CC1CC1)[C@H]3O5 [GNTI, guanidinyl-naltrindole di-trifluoroacetate]	22.7 ± 3.1 µM	2.43 µM	13.4 ± 1.6 µM	2.29 µM	18.9 ± 1 µM	5.36 µM	30.2 ± 7.3 µM	3.24 µM	> 180 µM	–	> 180 µM	26.2 ± 7.6 µM	–	–	–	–	–	–	–	–	Ki [7]: 1.48 µM
O=C1C(SCCO)=C(SCCO)C(=O)c2ccccc21 [NSC-95397, 2,3-bis[(2-Hydroxyethyl)thio]-1,4-naphthoquinone]	–	–	–	–	–	–	–	–	–	–	–	–	> 100 µM	7.2 ± 2.8 µM	1.23 µM	13.1 ± 4.3 µM	3.72 µM	> 180 µM	12.7 ± 2.5 µM	3.07 µM	IC50 [6]: 37.8 ± 1.4 µM; Ki [6]: 7.41 µM; IC50 [7]: > 100 µM
COc1ccc2c(c1)CC[C@@H]1[C@@H]2CC[C@]2(C)[C@@H](NCCCCCCN3C(=O)C=CC3=O)CC[C@@H]12 [U-73122, 1-[6-[[(17beta)-3-methoxyestra-1,3,5([10])-trien-17-yl]amion]hexyl]-1H-pyrrole-2,5-dione]	6.2 ± 4 µM	0.66 µM	31.2 ± 0.2 µM	5.33 µM	> 180 µM	–	38.4 ± 15.5 µM	4.11 µM	45.2 ± 12.6 µM	11 µM	> 180 µM	> 100 µM	–	–	–	–	–	–	–	–	–
